Experimental data reported in ChEMBL document CHEMBL3232839, “Identification of isosilybin a from milk thistle seeds as an agonist of peroxisome proliferator-activated receptor gamma” (J Nat Prod, 2014).
The source made the active and inactive calls. The calls are words filed in the database; no cut-off is given here.

What was measured:
[1] = molecular target: T1, Peroxisome proliferator-activated receptor gamma (Homo sapiens) (UniProt P37231); test: Transactivation of human PPAR-gamma expressed in HEK293 cells after 18 hrs by luciferase reporter gene assay relative to control; format: cell-based
T1 sequence (whole entry): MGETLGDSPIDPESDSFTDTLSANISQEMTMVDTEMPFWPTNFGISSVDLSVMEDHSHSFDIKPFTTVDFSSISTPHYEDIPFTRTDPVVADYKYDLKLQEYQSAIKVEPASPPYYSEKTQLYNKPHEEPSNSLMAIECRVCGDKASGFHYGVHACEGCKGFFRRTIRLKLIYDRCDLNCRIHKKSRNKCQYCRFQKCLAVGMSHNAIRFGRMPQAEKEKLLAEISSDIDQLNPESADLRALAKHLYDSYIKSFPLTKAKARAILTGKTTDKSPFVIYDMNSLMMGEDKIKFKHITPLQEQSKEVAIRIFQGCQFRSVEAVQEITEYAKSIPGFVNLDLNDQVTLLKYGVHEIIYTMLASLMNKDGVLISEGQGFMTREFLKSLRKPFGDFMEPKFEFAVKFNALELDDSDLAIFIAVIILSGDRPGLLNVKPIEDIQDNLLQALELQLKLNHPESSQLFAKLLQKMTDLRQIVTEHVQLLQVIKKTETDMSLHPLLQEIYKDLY
Method in brief: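 HEK-293 cells transiently co-transfected by calcium phosphate with full-length human PPARγ expression plasmid (pSG5-PL-hPPAR-gamma1), tk-PPREx3-luc reporter and EGFP internal control. Cells were reseeded and treated for 18 h, with 0.1% DMSO as vehicle. Luciferase was normalized to EGFP fluorescence and expressed as fold induction over vehicle. Means ± SD of three independent experiments, each in quadruplicate.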

[2] = molecular target: T1, Peroxisome proliferator-activated receptor gamma (Homo sapiens); test: Agonist activity at human PPAR-gamma expressed in HEK293 cells at 30 uM after 18 hrs by luciferase reporter gene assay relative to control
[3] = molecular target: T1, Peroxisome proliferator-activated receptor gamma (Homo sapiens); test: Reduction of pioglitazone-mediated human PPAR-gamma activation expressed in HEK293 cells after 18 hrs by luciferase reporter gene assay; format: cell-based
Method in brief: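 Co-treatment assay in human PPARγ/tk-PPREx3-luc/EGFP-transfected HEK-293 cells. Pioglitazone at varied concentrations was applied with or without 30 μM compound for 18 h, with DMSO vehicle at 0.1%. Luciferase was normalized to EGFP fluorescence and expressed as fold over vehicle. Means ± SD of three independent experiments in quadruplicate.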

[4] = molecular target: T1, Peroxisome proliferator-activated receptor gamma (Homo sapiens); test: Agonist activity at human PPAR-gamma expressed in HEK293 cells at 30 uM after 18 hrs by luciferase reporter gene assay in presence of T0070907

| Structure (SMILES) | Activity [2] | also measured |
| --- | --- | --- |
| COc1cc([C@H]2Oc3ccc([C@H]4Oc5cc(O)cc(O)c5C(=O)[C@@H]4O)cc3O[C@@H]2CO)ccc1O |  | Activity [1]: Dose-dependent effect; fold change (FC) [2]: 2.08; Activity [3]: Active; Activity [4]: inactive |
| COc1cc([C@@H]2[C@H]3CO[C@@]4(O)C(=O)[C@@H]2C=C([C@H]2Oc5cc(O)cc(O)c5C(=O)[C@@H]2O)[C@@H]34)ccc1O | inactive |  |
| O=C1c2c(O)cc(O)cc2O[C@H](c2ccc(O)c(O)c2)[C@H]1O | inactive |  |
| COc1cc(C2Oc3c(O)cc([C@H]4Oc5cc(O)cc(O)c5C(=O)[C@@H]4O)cc3C2CO)ccc1O (stereo not given in full) | inactive |  |

Further lines, with some results ahead:

| Activity [2] | Structure (SMILES) | also measured |
| --- | --- | --- |
| inactive | COc1cc([C@@H]2Oc3ccc([C@H]4Oc5cc(O)cc(O)c5C(=O)[C@@H]4O)cc3O[C@H]2CO)ccc1O |  |
| inactive | COc1cc([C@@H]2Oc3cc([C@H]4Oc5cc(O)cc(O)c5C(=O)[C@@H]4O)ccc3O[C@H]2CO)ccc1O |  |
| inactive | COc1cc([C@H]2Oc3cc([C@H]4Oc5cc(O)cc(O)c5C(=O)[C@@H]4O)ccc3O[C@@H]2CO)ccc1O |  |
